How the values were obtained:
[1] = target: Core antigen (Hepatitis B virus) (UniProt Q03732); assay: Inhibition of capsid protein in HBV infected in human HepDES19 cells assessed as inhibition of viral replication by measuring minus polarity DNA level at 5 uM incubated for 3 days by strand preferential qPCR analysis relative to control; type: cell-based; set-up: scale not given: the % may be the effect or the level left; settings: time 3.0 day
How it was run: (§1)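 HepDES19 cells (HepG2 line carrying a tetracycline-repressible HBV genotype D genome) seeded at 4 x 10^4/well without tetracycline. Lysates treated with micrococcal nuclease, then protease. Plus- or minus-strand DNA quantified by strand-preferential qPCR as % of DMSO control. Each compound screened at two concentrations only: 20 and 5 μM, or 10 and 3 μM.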

[2] = target: Core antigen (Hepatitis B virus) (UniProt Q03732); assay: Inhibition of capsid protein in HBV infected in human HepDES19 cells assessed as inhibition of viral replication by measuring minus polarity DNA level at 20 uM incubated for 3 days by strand preferential qPCR analysis relative to control; type: cell-based; set-up: scale not given: the % may be the effect or the level left; settings: time 3.0 day
How it was run: as §1, with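 “tetracycline. Compound added 48 h after induction in 1% DMSO, then 3 days at 37°C, 5% CO2.” for “tetracycline.”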

[3] = target: Core antigen (Hepatitis B virus) (UniProt Q03732); assay: Inhibition of capsid protein in HBV infected in human HepDES19 cells assessed as inhibition of viral replication by measuring plus polarity DNA level at 3 uM incubated for 3 days by strand preferential qPCR analysis relative to control; set-up: scale not given: the % may be the effect or the level left; settings: time 3.0 day
[4] = target: Core antigen (Hepatitis B virus) (UniProt Q03732); assay: Inhibition of capsid protein in HBV infected in human HepDES19 cells assessed as inhibition of viral replication by measuring plus polarity DNA level at 20 uM incubated for 3 days by strand preferential qPCR analysis relative to control; type: cell-based; set-up: scale not given: the % may be the effect or the level left; settings: time 3.0 day; how it was run: as §1
[5] = target: Core antigen (Hepatitis B virus) (UniProt Q03732); assay: Inhibition of capsid protein in HBV infected in human HepDES19 cells assessed as inhibition of viral replication by measuring minus polarity DNA level at 3 uM incubated for 3 days by strand preferential qPCR analysis relative to control; set-up: scale not given: the % may be the effect or the level left; settings: time 3.0 day
[6] = target: Core antigen (Hepatitis B virus) (UniProt Q03732); assay: Inhibition of capsid protein in HBV infected in human HepDES19 cells assessed as inhibition of viral replication by measuring minus polarity DNA level at 3 uM incubated for 3 days by strand preferential qPCR analysis relative to control; type: cell-based; set-up: scale not given: the % may be the effect or the level left; settings: time 3.0 day
How it was run: as §1, with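 “tetracycline. Compound added 48 h after induction in 1% DMSO, then 3 days at 37°C, 5% CO2.” for “tetracycline.”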

[7] = target: Core antigen (Hepatitis B virus) (UniProt Q03732); assay: Inhibition of capsid protein in HBV infected in human HepDES19 cells assessed as inhibition of viral replication by measuring plus polarity DNA level at 10 uM incubated for 3 days by strand preferential qPCR analysis relative to control; type: cell-based; set-up: scale not given: the % may be the effect or the level left; settings: time 3.0 day
How it was run: as §1, with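 “tetracycline. Compound added 48 h after induction in 1% DMSO, then 3 days at 37°C, 5% CO2.” for “tetracycline.”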

[8] = target: Core antigen (Hepatitis B virus) (UniProt Q03732); assay: Inhibition of capsid protein in HBV infected in human HepDES19 cells assessed as inhibition of viral replication by measuring plus polarity DNA level at 3 uM incubated for 3 days by strand preferential qPCR analysis relative to control; type: cell-based; set-up: scale not given: the % may be the effect or the level left; settings: time 3.0 day
How it was run: as §1, with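 “tetracycline. Compound added 48 h after induction in 1% DMSO, then 3 days at 37°C, 5% CO2.” for “tetracycline.”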

[9] = target: Core antigen (Hepatitis B virus) (UniProt Q03732); assay: Inhibition of capsid protein in HBV infected in human HepDES19 cells assessed as inhibition of viral replication by measuring minus polarity DNA level at 10 uM incubated for 3 days by strand preferential qPCR analysis relative to control; type: cell-based; set-up: scale not given: the % may be the effect or the level left; settings: time 3.0 day
How it was run: as §1, with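 “tetracycline. Compound added 48 h after induction in 1% DMSO, then 3 days at 37°C, 5% CO2.” for “tetracycline.”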

Hepatitis B virus [10] = assay: Antiviral activity against HBV infected in human HepG2.2.15 cells assessed as inhibition of viral replication incubated for 8 days by southern blotting analysis; type: functional, organism-based; settings: HepG2.2.15, 192 h
Hepatitis B virus [11] = assay: Antiviral activity against HBV infected in human HepG2.2.15 cells assessed as inhibition of viral replication in presence of 50% human serum albumin; type: functional

Chain of Core antigen (Hepatitis B virus) (Q03732 as listed by the source): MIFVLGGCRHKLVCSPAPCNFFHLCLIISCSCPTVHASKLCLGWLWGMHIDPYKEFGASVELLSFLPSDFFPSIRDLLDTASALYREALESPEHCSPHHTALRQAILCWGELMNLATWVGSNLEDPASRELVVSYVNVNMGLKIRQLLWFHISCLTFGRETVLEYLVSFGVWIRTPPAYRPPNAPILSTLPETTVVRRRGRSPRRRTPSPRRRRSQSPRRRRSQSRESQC

Row | SMILES | Activity [1] | Activity [2] | Activity [3] | Activity [4] | Activity [5] | further results
1 | CCOC(=O)C1=C(CN2CCC3(CC2)CNC3=O)NC(c2nccs2)=NC1c1ccc(F)cc1Br (stereo unspecified) | 3.4% | 2.5% | 2.7% | 2.4% |  | 
2 | CCOC(=O)C1=C(CN2CCC3(CCN(C(=O)OC(C)(C)C)CC3)C2)NC(c2nccs2)=NC1c1ccc(F)cc1Br (stereo unspecified) |  | 87% |  | 102% | 80.1% | 
3 | CCOC(=O)C1=C(CN2CCC3(C2)CN(C(=O)OC(C)(C)C)C3)NC(c2nccs2)=NC1c1ccc(F)cc1Br (stereo unspecified) |  | 56.5% |  | 54.7% | 85.3% | 
4 | CCOC(=O)C1=C(CN2CC3(CC2=O)CN(C(=O)OC(C)(C)C)C3)NC(c2nccs2)=NC1c1ccc(F)cc1Br (stereo unspecified) | 2.5% | 1.8% | 2.4% | 3.5% |  | 
5 | CCOC(=O)C1=C(CN2CCC3(CC2)CC(=O)NC3=O)NC(c2nccs2)=NC1c1ccc(F)cc1Br (stereo unspecified) | 21.1% | 34.8% | 18.9% | 22.4% |  | 
6 | CCOC(=O)C1=C(CN2CC3(CNC3)C2)NC(c2nccs2)=NC1c1ccc(F)cc1Br (stereo unspecified) |  | 94.8% |  | 87.4% | 85.9% | 
7 | CCOC(=O)C1=C(CN2CCC3(CNC3)C2)NC(c2nccs2)=NC1c1ccc(F)cc1Br (stereo unspecified) |  | 88.8% |  | 82.2% | 84.5% | 
8 | CCOC(=O)C1=C(CN2CCC3(CC2)CC(N)C3)NC(c2nccs2)=NC1c1ccc(F)cc1Br (stereo unspecified) |  | 105% |  | 114% | 69.9% | 
9 | CCOC(=O)C1=C(CN2CCC3(CCN(C(=O)OC(C)(C)C)C3)C2)NC(c2nccs2)=NC1c1ccc(F)cc1Br (stereo unspecified) |  | 28.8% |  | 16.8% | 67.1% | 
10 | CCOC(=O)C1=C(CN2CCC3(CC2)CNC3)NC(c2nccs2)=NC1c1ccc(F)cc1Br (stereo unspecified) |  | 93.4% |  | 113% | 70.8% | 
11 | CCOC(=O)C1=C(CN2CCC3(CCNCC3)CC2)NC(c2nccs2)=NC1c1ccc(F)cc1Br (stereo unspecified) |  | 97.7% |  | 106% | 67.1% | 
12 | CCOC(=O)C1=C(CN2CCC3(CC2)CN(C(=O)OC(C)(C)C)C3)NC(c2nccs2)=NC1c1ccc(F)cc1Br (stereo unspecified) |  |  |  |  |  | Activity [6]: 83.7%; Activity [7]: 60.9%; Activity [8]: 87.7%; Activity [9]: 60.2%
13 | CCOC(=O)C1=C(CN2CCC3(CC2)CCN(C(=O)OC(C)(C)C)C3)NC(c2nccs2)=NC1c1ccc(F)cc1Br (stereo unspecified) |  |  |  |  |  | Activity [6]: 85%; Activity [7]: 92.5%; Activity [8]: 85.3%; Activity [9]: 76.1%
14 | CCOC(=O)C1=C(CN2CCC3(CC2)OCCO3)NC(c2nccs2)=NC1c1ccc(F)cc1Br (stereo unspecified) | 3.1% | 3.4% | 3.8% | 3.4% |  | 
15 | CCOC(=O)C1=C(CN2CCC3(CC(=O)N(Cc4ccccc4)C3=O)C2)NC(c2nccs2)=NC1c1ccc(F)cc1Br (stereo unspecified) | 2.8% | 2.2% | 3% | 2% |  | 
16 | CCOC(=O)C1=C(CN2CCC3(CCNC3=O)CC2)NC(c2nccs2)=NC1c1ccc(F)cc1Br (stereo unspecified) | 44.1% | 37.8% |  | 18.3% |  | 
17 | CCOC(=O)C1=C(CN2CCOCC2)NC(c2nccs2)=N[C@H]1c1ccc(F)cc1Br |  | 22.6% |  |  |  | EC50 (Hepatitis B virus [10]): 0.012 µM; EC90 (Hepatitis B virus [11]): 0.0557 mg/L
18 | CCOC(=O)C1=C(CN2CC3(CCN(C(=O)OC(C)(C)C)C3)CC2=O)NC(c2nccs2)=NC1c1ccc(F)cc1Br (stereo unspecified) | 2.9% | 1.3% | 2.7% | 1.8% |  | 
19 | CCOC(=O)C1=C(CN2CCC3(CCNC3)CC2)NC(c2nccs2)=NC1c1ccc(F)cc1Br (stereo unspecified) |  | 99.6% |  | 105% | 72.5% | 
20 | CCOC(=O)C1=C(CN2CCC3(CCNCC3)C2)NC(c2nccs2)=NC1c1ccc(F)cc1Br (stereo unspecified) |  | 86.4% |  | 88.4% | 69.9% | 
21 | CCOC(=O)C1=C(CN2CC3(C2)CN(C(=O)OC(C)(C)C)C3)NC(c2nccs2)=NC1c1ccc(F)cc1Br (stereo unspecified) |  | 96.5% |  | 105% | 85.7% | 
22 | CCOC(=O)C1=C(CN2CCC3(CC2)CNC(=O)C3)NC(c2nccs2)=NC1c1ccc(F)cc1Br (stereo unspecified) | 4% | 2.7% | 3.4% | 2.4% |  | 
23 | CCOC(=O)C1=C(CN2CCC3(CC2)CCN(C(=O)OC(C)(C)C)CC3)NC(c2nccs2)=NC1c1ccc(F)cc1Br (stereo unspecified) |  |  |  |  |  | Activity [6]: 74.5%; Activity [7]: 91.1%; Activity [8]: 93%; Activity [9]: 110%
24 | CCOC(=O)C1=C(CN2CCC3(CC2)CC(NC(=O)OC(C)(C)C)C3)NC(c2nccs2)=NC1c1ccc(F)cc1Br (stereo unspecified) |  | 117% |  | 111% | 97.2% | 
25 | Nc1ccn([C@@H]2CS[C@H](CO)O2)c(=O)n1 [LAMIVUDINE] |  | 11.8% | 23.9% | 4% | 79.1% | EC50 (Hepatitis B virus [10]): 0.325 µM
26 | CCOC(=O)C1=C(CN2CC3(CNC3)CC2=O)NC(c2nccs2)=NC1c1ccc(F)cc1Br (stereo unspecified) |  | 85.3% |  | 108% |  | 
27 | CCOC(=O)C1=C(CN2CCC3(CCNC3)C2=O)NC(c2nccs2)=NC1c1ccc(F)cc1Br (stereo unspecified) |  | 81.4% |  | 109% |  | 
28 | CCOC(=O)C1=C(CN2CCC3(CCN(C(=O)OC(C)(C)C)C3)C2=O)NC(c2nccs2)=NC1c1ccc(F)cc1Br (stereo unspecified) | 2.9% | 0.8% | 3.3% | 0.8% |  | 
29 | CCOC(=O)C1=C(CN2CC3(CCNC3)CC2=O)NC(c2nccs2)=NC1c1ccc(F)cc1Br (stereo unspecified) |  | 68.9% |  | 120% |  | 
30 | CCOC(=O)C1=C(CN2CCC3(CNC(=O)C3)C2)NC(c2nccs2)=NC1c1ccc(F)cc1Br (stereo unspecified) | 2.3% | 2.5% | 2.8% | 3% |  | 

— ChEMBL document CHEMBL4828746, “Design, synthesis and evaluation of heteroaryldihydropyrimidine analogues bearing spiro ring as hepatitis B virus capsid protein inhibitors” (Eur J Med Chem, 2021)
